Bioassay records (PubChem)
HUVEC prolif 384 = inhibitors of human endothelial cell proliferation | HUVEC proliferation, CellTiter-Glo luminescence, 72 h; stronger effect = lower value | viability, % at 10 µM (by protocol) | 86,000 tested, 1.1% active | AID 648;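 active means viability at or below 30%; inactive means viability above 30%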;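 further: 100% = median luminescence of DMSO-only cell control wells on each plate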
Lung fibro prol = blocks proliferation of human lung fibroblasts. viability, % at 10 µM. 85,000 tested, 1.1% active. LL 47 human lung fibroblast viability, ATP luminescence; stronger effect = lower value;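 active means viability at or below 50% in the single dose screen; inactive means viability above 50%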;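 further: compound exposure lasted 72 h before the ATP readout; 100% = median luminescence of untreated cell-only wells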
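test system = LL 47 human lung fibroblasts | amount = 1,150 fibroblasts seeded per well | medium = 15% FBS in IMEM | times = overnight cell rest, 72 h compound treatment at 37 °C | measured by = CellTiter-Glo luminescence measuring cellular ATP | read-out = viability percentage against median untreated-cell control | benchmarks = cell-only wells, no compound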
H69AR inhibit = growth inhibitors of human H69AR lung tumor cells. H69AR lung tumor viability, ATP luminescence, 72 h; stronger effect = lower value. 85,000 tested, 6% active. viability, % at 10 µM;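 active means viability at or below 40%; inactive means viability above 40%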;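 further: multidrug resistant small cell line overexpressing MRP-1 efflux transporter; 100% = mean luminescence of untreated control wells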
HCT116 PTEN-null = suppresses growth of cells with PTEN deletion | HCT116 PTEN-null viability, CellTiter-Glo, 60 h; stronger effect = lower value | viability, % at 10 µM | 140,000 tested, 1.2% active;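 active means viability at or below a set limit, 4 SD under the median of all tested compounds, cut at about 3.7% in these data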;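 further: PTEN knockout HCT116 line with beta catenin targeted HCT116 as companion control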
HCT116 bCat-KO = beta-catenin-lacking colon tumor cell growth suppression; 140,000 tested, 1.5% active; viability, % at 10 µM; AID 818; HCT116 beta-catenin knockout viability, CellTiter-Glo, 60 h; stronger effect = lower value;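 active means viability at or under a set limit, the compound median less 4 SD, cut at about 6% in these data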;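 further: 0% = Hyamine 1622 control at 20 µM and 100% = untreated cell control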
* marks the source's active call; other numbers are inactive results; . = no result shown. This is one part of a sample in which hits are shown more often than they occur.

SMILES	HUVEC prolif 384	Lung fibro prol	H69AR inhibit	HCT116 PTEN-null	HCT116 bCat-KO
Cc1ccc(CN(C(=O)c2cc(=O)c3cc(Cl)c(C)cc3o2)C2CCS(=O)(=O)C2)cc1 (stereo not drawn)	78	82	26*	66	68
O=C(N/N=C/C(Br)=C\c1ccccc1)c1ccc2nc[nH]c2c1	.	.	.	3.3*	2.2*
O=S(=O)(c1ccc2c(c1)OCCO2)N1CCC(c2nc3ccc(Cl)cc3[nH]2)CC1	73	64	15*	17	17
CCCCCCCCC/C(=N\O)c1ccccn1	5.4*	36*	80	7	3.4*
CCNS(=O)(=O)c1cccc(C(=O)c2c(C)cc3ccccn23)c1	.	.	.	97	95
Cn1c(=O)[nH]c(=O)c2c1nc(N1CCOCC1)n2CCN1CCOCC1	103	107	90	88	88
Cc1cccc(Nc2nc(-c3ccccn3)cs2)n1	60	69	3.9*	20	17
OCCN1CCN(CCCN2c3ccccc3Sc3ccc(Cl)cc32)CC1	1.8*	28*	1.5*	2.3*	1.5*
COc1cc(CC(=O)NNC(=O)c2cc(C)oc2C)cc(OC)c1OC	.	.	.	104	83
CCCC12CN3CC(CCC)(CN(C1)C3C(O)C(O)C(O)CO)C2=O (stereo not drawn)	.	.	.	101	101
Cc1ccc(/C=N/Nc2ccnc3cc(Cl)ccc23)c(C)c1	.	.	.	1.6*	1.3*
CCOc1cc(-c2noc(N)c2C(=O)OC)cc(OCC)c1OCC	100	94	23*	73	75
O=C(CSc1nc2ccccc2c(=O)n1-c1ccc(OC(F)F)cc1)NCc1cccs1	.	.	.	67	63
Cc1ccc(OCC(=O)Nc2ccc(-c3nc4ncccc4o3)cc2)c(C)c1	71	97	33*	103	101
CCCCC(=O)Nc1ccc(NC(=O)c2ccccc2[N+](=O)[O-])cc1OC	.	.	.	99	93
CO/N=C(/CS(=O)(=O)c1ccc(C)cc1)c1ccc(OC)cc1	94	99	36*	83	77
Cn1c(=O)[nH]c(=O)c2c1nc(N1CCN(c3cccc(Cl)c3)CC1)n2CCCc1ccccc1	93	98	.	100	99
COc1cc(C(=O)N2CCC(n3c(C)nc4cc(F)ccc43)CC2)cc(OC)c1OC	90	104	84	93	88
CC(=O)/C(CN1CCCCC1)=N\O	93	98	102	95	117
Cc1nn(C)cc1/C=C/C(=O)c1cccs1	102	103	39*	67	67
Cc1ccc(S(=O)(=O)c2c(C)nn(C(C)(C)C)c2OC(=O)c2ccco2)cc1	14*	109	54	121	93
CCn1c(SCC(=O)N2CCc3ccccc3C2)nc2sc(C)c(C)c2c1=O	.	.	.	67	84
CC1(C)CCCC(C)(C)N1CC(O)COCCOc1ccc(Br)cc1 (stereo not drawn)	.	.	.	68	77
Cc1ccc(NC(=O)CC(C(=O)O)c2ccccc2)cc1 (stereo not drawn)	.	.	.	107	101
c1ccc(-c2cc3c(ccc4nonc43)nn2)cc1	94	.	101	86	87
SMILES	HUVEC prolif 384	Lung fibro prol	H69AR inhibit	HCT116 PTEN-null	HCT116 bCat-KO
Oc1ccc(F)cc1-c1cc(-c2ccc3c(c2)OCCO3)n[nH]1	66	77	37*	44	18
Cc1ccc(NC(=S)NC(NC(=O)c2ccco2)C(Cl)(Cl)Cl)cc1 (stereo not drawn)	84	96	22*	58	62
Cc1ccsc1C1NC(=O)c2ccccc2N1 (stereo not drawn)	63	88	23*	74	72
CCOC(=O)c1ccc(-c2cc(C)no2)[nH]1	.	.	.	80	79
COc1ccc(OC)c(NS(=O)(=O)c2ccc(NC(=O)c3ccc(NS(C)(=O)=O)cc3)cc2)c1	.	.	.	77	75
O=C(CCC(=O)N1CCN(S(=O)(=O)c2ccc(Cl)cc2)CC1)Nc1cccc(Br)c1	.	.	.	90	89
O=c1c2c3nc4ccccc4nc3n(-c3ccc4c(c3)OCCO4)c2ncn1C1CCCC1	37	13*	21*	.	.
COc1ccc(Cn2c(-c3ccco3)nc3oc4ccccc4c(=O)c3c2=O)cc1	75	72	29*	96	96
CC(C)(C)NC(=O)CSc1ccc(C(C)(C)C)cc1	91	102	89	96	83
COc1ccc(C)cc1Nc1cc(C)nc2nc(C)nn12	77	89	25*	56	58
O=C(O/N=C\c1ccc(N2CCCCC2)c([N+](=O)[O-])c1)c1ccc(Cl)cc1Cl	.	.	.	91	95
CCOC(=O)c1sc(NC(=O)CSc2nnnn2-c2ccc(C)c(C)c2)nc1C	18*	97	82	95	102
O=C(CCCCCn1c(=S)[nH]c2cc3c(cc2c1=O)OCO3)N1CCN(C2CCCCC2)CC1	49	4.8*	2.2*	2.7*	8
CCOc1ccccc1NC(=O)Cn1nnc(C(=O)NCc2ccco2)c1N	51	55	26*	12	10
CC(C)C1C(c2ccccc2)N(C)C(c2ccccc2)CC1(O)c1ccccc1 (stereo not drawn)	61	83	20*	25	26
COc1ccc2c(c1)nc1n2CN(CC2CCCO2)CN1Cc1ccccc1 (stereo not drawn)	68	86	25*	.	.
Cc1cc(SCC#N)n2nc(C)c(-c3ccccc3)c2n1	53	74	26*	74	82
COCCCNC(=O)c1cc2c(-c3ccc(Cl)cc3)nn(C)c2s1	56	74	74	94	87
CCN(CC)S(=O)(=O)c1ccc2[nH]c(=O)cc(C(=O)Nc3ccc(C)c(S(=O)(=O)N(CC)CC)c3)c2c1	.	.	.	47	36
CCN(CC)S(=O)(=O)c1cccc(-c2nnc(SC(C)C(=O)NCCC3=CCCCC3)o2)c1 (stereo not drawn)	79	94	33*	39	26
Cc1c(NC2=C(Cl)C(=O)N(c3ccccc3)C2=O)c(=O)n(-c2ccccc2)n1C	106	100	4.8*	85	93
CCC(=O)NC(c1cccs1)c1cc([N+](=O)[O-])c2cccnc2c1O (stereo not drawn)	.	.	.	5	3.0*
O=C(CSc1nnc(-c2c[nH]c3ccccc23)o1)N(Cc1ccccc1)c1ccc(F)cc1	82	108	56	14	20
COc1ccc(NC(=O)N2CCC(n3nnc4cc(C)ccc43)CC2)cc1	92	103	84	91	97
CCc1ccc(N(CC(=O)Nc2nc3ccc(C)cc3s2)S(=O)(=O)c2c(C)noc2C)cc1	50	98	3.3*	23	28
SMILES	HUVEC prolif 384	Lung fibro prol	H69AR inhibit	HCT116 PTEN-null	HCT116 bCat-KO
CCOC(=O)C1=C(c2ccccc2)Nc2ncnn2C1c1cccc(OC)c1OC (stereo not drawn)	88	91	39*	85	91
CCOC(=O)c1ccccc1OCc1cc(/C=N/n2cnnc2)ccc1OC	86	94	35*	73	71
CCOC(=O)c1ccc(Cn2c(-c3ccccc3)nnc2-c2ccccc2)o1	97	91	33*	79	77
COc1ccc(NC(=O)CSc2nc(C)c3c(c2C#N)CCCC3)cc1	102	103	100	84	80
O=C(CSc1nnnn1-c1cccc2c1CCCC2)N1CCCCC1	87	96	40*	81	93
CC1=C/C(=N\OC(=O)/C=C/c2ccccc2)C(C)=CC1=O	.	.	.	52	47
